Compound activity deposited in PubChem by several laboratories.
This is a sample that favours compounds with a hit; in the whole collection about 2.3% have one here.
MCL1-BIM inh: MCL1-BIM-BH3 interaction inhibition (human). Q07820. GST-MCL1 / FITC-Bim-BH3 fluorescence polarization. inhibition, % at 10.9 µM. 0.68% of 320,000 active;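 active means inhibition above the mean inhibition of all tested compounds plus 3 SD, set per campaign, cut at about 40% in these data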;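 further: 0% = DMSO wells and 100% = unlabeled Bim-BH3 peptide control; higher means more loss of mP so more displacement of Bim peptide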
Target sequence (Q07820 whole entry, looked up): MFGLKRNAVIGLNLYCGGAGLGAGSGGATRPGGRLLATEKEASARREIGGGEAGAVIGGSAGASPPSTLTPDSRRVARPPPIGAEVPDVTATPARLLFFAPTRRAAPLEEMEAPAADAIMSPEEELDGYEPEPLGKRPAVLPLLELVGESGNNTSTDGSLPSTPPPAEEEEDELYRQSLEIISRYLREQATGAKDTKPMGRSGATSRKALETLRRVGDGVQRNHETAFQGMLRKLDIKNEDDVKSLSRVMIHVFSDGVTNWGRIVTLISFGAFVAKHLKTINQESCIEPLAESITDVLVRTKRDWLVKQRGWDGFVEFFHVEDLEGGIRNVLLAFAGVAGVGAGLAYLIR
T cell HTS: T cell immune modulators affecting CD8 T cell-vesicle binding; response (vesicle binding), % at 7 µM; 0.068% of 330,000 active; 2C CD8+ T cell-vesicle binding, flow cytometry; active compounds read low;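 active means response, share of CD8 T cells binding vesicles, and their 90th percentile fluorescence all below set limits, cut at about 80% in these data, passing the limit was not always enough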;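 further: values below 100% mean blocked vesicle binding to the CD8+ T cells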
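Material: murine 2C transgenic CD8+ T lymphocytes / Also added: QL9-peptide-loaded Drosophila micro-vesicles bearing Ld, ICAM-1 and B7-1 / Schedule: binding step 1.5 h, 37 °C, antibody labelling 20 min, ice / Signal: flow cytometry, PE anti-B7-1 (FL2) versus Alexa647 anti-CD8 (FL8), PFA-fixed / Evaluation: percent CD8+ FL2 mean versus row control / Benchmarks: naked versus QL9-loaded vesicles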
Mcl1-Bid inh: disrupts binding of human Mcl-1 to Bid peptide; Q07820; inhibition, % at 21.7 µM; AID 1021; 0.97% of 220,000 active; TR-FRET Mcl-1/Bid-Dy647 peptide binding, 1536-well;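 active means compounds that cut the binding signal by more than half at the single screening dose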;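 further: His-tagged Mcl-1 with europium anti-His antibody binding Bid BH3 peptide; 0% = Mcl-1 plus peptide wells and 100% = peptide-only wells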
DSG3 Ab inh: inhibitors of pemphigus antibody binding to human desmoglein-3; P32926; DSG3-coupled beads, scFv-anti-DSG3-GFP binding, flow cytometry; active compounds read low; binding (percent of control), % at 10 µM; 0.48% of 310,000 active;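 active means binding more than 3 SD below its plate's average and above zero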;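 further: hits lower antibody fragment binding to DSG3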
Mcl1-Noxa inh: Mcl-1/Noxa interaction inhibition; Q07820; inhibition, % at 21.7 µM; 1.5% of 220,000 active; TR-FRET Mcl-1/Noxa peptide binding, 2 h; AID 1022;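 active means compounds that cut the protein-peptide binding signal by more than 50% relative to plate controls in a single-dose test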;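 further: His-tagged Mcl-1 with rhodamine Noxa BH3 peptide and terbium anti-His antibody; 0% = Mcl-1 plus Noxa peptide wells and 100% = peptide-only wells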
Bim-Mcl-1: inhibitors of Bim-Mcl-1 interaction, human | Bead-based flow cytometry, Bim peptide-Mcl-1 binding | inhibition, % at 10 µM | 0.1% of 190,000 active | AID 1009; in the data active means inhibition above about 40%;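 further: 0% = no compound tracer wells and 100% = peptide blocker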
* marks the source's active call; other numbers are inactive results; ? = inconclusive; . = no result given.

SMILES | MCL1-BIM inh | T cell HTS | Mcl1-Bid inh | DSG3 Ab inh | Mcl1-Noxa inh | Bim-Mcl-1
Cc1ccc2nc(N3C(=O)C(O)=C(C(=O)c4ccc(C)o4)C3c3ccco3)sc2c1 (centres undefined) | 7 | 552 | . | 103 | . | .
COc1cc(NC(=O)c2cc3c(C)nc4ccccc4c3o2)cc(OC)c1OC | 3 | 366 | -20 | 100 | 56* | -1
CCCCc1nc2ccccc2c(NC(=O)CN(CC)CC)c1CCC | 6 | 190 | 51* | 93 | 20 | -45
COc1ccc2cc(CN(C)C(=O)CN3C(=O)NC4(CCCC4)C3=O)ccc2c1 | . | . | . | 100 | . | .
Cc1cc(Cl)c(OCCCSc2nc(C)cc(=O)[nH]2)c(Br)c1 | -1 | 74* | -13 | 92 | 21 | -4
COC(=O)COc1ccc2c(=O)c(-c3ccccc3)coc2c1 | 0 | 412 | -1 | 113 | -1 | .
Cc1cc(NC(=O)C(=O)NCCN2CCN(C(=O)c3cccs3)CC2)ccc1Br | 2 | 428 | -10 | 106 | -5 | -1
Clc1ccccc1-c1nc2ccccc2[nH]1 | 2 | 564 | 77* | 99 | -7 | .
CCOC(=O)c1ccc(NC(=O)Oc2ccccc2)cc1 | 2 | 190 | 100* | 104 | 15 | 2
NC(=O)COC(=O)c1cc(-c2ccco2)nc2ccccc12 | 25 | 436 | 9 | 88 | 61* | .
O=C(Cn1c(C(F)(F)F)nc2ccccc21)c1ccc(F)cc1 | 0 | 629 | 101* | 101 | 14 | 2
Cc1cccnc1CNC(=O)C1CCC(=O)N(CCc2cccc(F)c2)C1 (centres undefined) | -2 | 392 | . | 101 | . | .
COC1c2ccccc2C(=O)N1Cc1ccc(F)cc1 (centres undefined) | 4 | 389 | . | 104 | . | .
COc1cccc(OC)c1C(=O)N1CCN(Cc2ccncc2)CC1 | -2 | 418 | 71* | 98 | 2 | -6
CC12CCC(=O)N1C(C(=O)N1CCN(c3ccc(C(F)(F)F)cc3[N+](=O)[O-])CC1)CS2 (centres undefined) | -1 | 183 | . | ? | . | .
Cc1cc2cc(CN(Cc3cccs3)C(=S)NCC3CCCO3)c(=O)[nH]c2cc1C (centres undefined) | 9 | 457 | -66 | 104 | -23 | 1
CS(=O)(=O)c1ccc2c(c1)sc1nc(=O)c(/C=C3/C=CC(=O)C(O)=C3)c(N)n12 | -10 | 224 | 6 | 101 | 90* | .
Cc1ccc(S(=O)(=O)N2CCN(C(=O)c3cccc(-n4cccc4)c3)CC2)cc1 | 16 | 704 | . | 99 | . | .
CSC1=NSC2=NC(=O)/C(=C/c3coc4ccc(O)cc4c3=O)C(=N)N12 | 32 | 314 | -52 | 188 | 62* | 6
C/C(=N\OC(=O)c1cccc(C(F)(F)F)c1)c1sc(-c2ccccc2)nc1C | 0 | 677 | -31 | 78* | 4 | -5
CCOc1ccccc1C(=O)NC1CC2CCCC(C1)N2C1CC1 (centres undefined) | -9 | 278 | 2 | ? | 7 | 42*
O=C(COc1ccccc1)N(Cc1cccc(F)c1)C1CCS(=O)(=O)C1 (centres undefined) | -1 | 377 | . | 126 | . | .
COc1ccc2nc(N3CCCCC3)c(C#N)cc2c1 | 27 | 188 | 18 | 100 | -7 | -2
COc1cc(C(=O)Nc2cccc(-c3nc4cc(C)ccc4o3)c2C)cc(OC)c1OC | 5 | 316 | 9 | 80* | -12 | -1
CNC(=S)N/N=C/c1c(C)nn(-c2cccc(Cl)c2)c1Cl | 8 | 369 | 0 | 27* | 4 | -2
SMILES | MCL1-BIM inh | T cell HTS | Mcl1-Bid inh | DSG3 Ab inh | Mcl1-Noxa inh | Bim-Mcl-1
COC(=O)c1ccccc1NC(=O)c1ccc(COc2ccc3c(c2)CCC3)cc1 | 0 | 508 | 58* | 96 | 10 | 0
O=C(CSc1nc2ccccc2c(=O)n1CCCO)Nc1ccc2c(c1)OCCO2 | . | . | . | 93 | . | .
COc1cc(/C=C2/SC(=O)NC2=O)ccc1Oc1ccc([N+](=O)[O-])cc1[N+](=O)[O-] | 10 | 148 | -107 | 93 | 90* | .
COc1ccc(OC)c(N=c2ssnc2Cl)c1 | 11 | 313 | -22 | 101 | 21 | 10
Cc1ccc(NC(=O)CN2C(=O)S/C(=C\c3ccc(-c4cccc(C(=O)O)c4C)o3)C2=O)cc1C | . | . | -76 | 88 | 79* | 4
N=NC(=O)c1ccccc1Nc1c(O)[nH]c2ccccc12 | . | . | . | 94 | . | .
CC(NCc1ccccc1Cl)C(=O)Nc1ccc(S(=O)(=O)N2CCCC2)cc1 (centres undefined) | 2 | 0.0* | 21 | 116 | 23 | -6
Cc1nc(COc2ccccc2Cl)sc1-c1ccnc(N)n1 | 9 | 374 | 55* | 103 | -5 | .
CCCCc1nc2cc(C(=O)NCCc3c(C)n[nH]c3C)ccc2o1 | -3 | 322 | . | . | . | .
C=CC[C@H]1C=C[C@@H](C(C(=O)OC)C(=O)OC)CN1C(C)=O | . | . | . | 101 | . | .
Cc1ccc(SSc2cc(C)ccc2N)c(N)c1 | 0 | 380 | . | 65* | . | .
CC(C)OC(=O)CC(=O)CSc1nc2c(cc1C#N)CCCCC2 | 5 | 968 | -3 | . | 17 | 3
Cc1c(C(=O)n2cnc3ccccc32)cccc1[N+](=O)[O-] | -6 | 180 | . | 94 | . | .
CC(OC(=O)Cn1cc(C(F)(F)F)ccc1=O)C(=O)N(C)c1ccccc1 (centres undefined) | . | 407 | . | 118 | . | .
O=C(CN(Cc1ccc(F)cc1)S(=O)(=O)c1ccccc1)N1CCCCC1 | 6 | 256 | -24 | 106 | 62* | -3
CC(=O)Oc1ccc(Cl)cc1/C=C/c1ccc2ccccc2n1 | -1 | 248 | 97* | 104 | 22 | -7
O=C(CN1C(=O)S/C(=C\c2ccc(Cl)cc2)C1=O)NNC(=O)c1ccccc1O | 33 | 630 | 82* | 84 | 65* | -6
CN(C(=O)CSc1nncc2ccccc12)c1ccccc1 | . | 464 | . | . | . | .
O=C(NCCN1C(=O)S/C(=C\c2ccc(Cl)c(Cl)c2)C1=O)c1ccc2c(c1)C(=O)N(Cc1ccncc1)C2=O | -3 | 0 | 51* | 99 | 71* | -4
O=C(NCCc1ccccn1)c1nc(Cn2cc(Br)cn2)no1 | -2 | 190 | . | 95 | . | .
CCn1c(=O)c(=O)[nH]c2cc(C(=O)N(C)Cc3ccc(OC)c(F)c3)ccc21 | 7 | 403 | . | . | . | .
C=C(C)C(=O)Nc1cccc(C2=NOC3(C2)C[C@@H](C(N)=O)N(C(=O)c2ccc(OC)cc2)C3)c1 (some centres undefined) | 11 | 634 | -130 | 69* | 69* | .
CCOC(=O)N1CCN(C(=O)c2ccc(CS(=O)Cc3ccc(C)cc3)o2)CC1 (centres undefined) | 6 | 43* | . | 94 | . | .
CC1CCCC(NC(=O)COC(=O)CCC2CCCC2)C1C (centres undefined) | -8 | 350 | -37 | 45* | 1 | -7
O=[N+]([O-])c1ccc(Sc2cccc[n+]2[O-])c2nonc12 | . | . | -115 | 109 | 62* | .
O=C(Nc1cccc2nsnc12)c1ccc(-c2ccc(Br)cc2)o1 | -28 | 160 | 63* | 131 | 27 | -1
